# What was measured:
# Type in all cases: functional
# Staphylococcus aureus [1] = assay: Minimum inhibitory concentration against methicillin resistant Staphylococcus aureus OC 2878
# Summary of the method: (§1)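 Broth microdilution per NCCLS methods; MIC read as the lowest compound concentration inhibiting visible growth. Linezolid run as standard. Strains from a four-strain Gram-positive screening panel: S. aureus OC 2878 is methicillin-resistant, E. faecium OC 3312 is vancomycin-resistant.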
# Staphylococcus aureus [2] = assay: Minimum inhibitory concentration against Staphylococcus aureus OC 4172 in precense of 50% mouse serum
# Summary of the method: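 Broth microdilution MIC against S. aureus OC 4172 (Smith, methicillin-susceptible) with 50% mouse serum in the medium, to gauge protein binding or serum inactivation. Run by NCCLS methods with linezolid as standard. MIC is the lowest concentration inhibiting visible growth.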
# Enterococcus faecalis = assay: Minimum inhibitory concentration against Enterococcus faecalis ATTCC 29212
# Summary of the method: (§2)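 Broth microdilution MIC run by National Committee for Clinical Laboratory Standards methods, with linezolid as standard. MIC is the lowest compound concentration inhibiting visible growth.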
# Enterococcus faecium = assay: Minimum inhibitory concentration against vancomycin resistant Enterococcus faecium OC 3312; summary of the method: as §1
# Staphylococcus aureus [3] = assay: Minimum inhibitory concentration against Staphylococcus aureus broth; summary of the method: as §2
# Mus musculus [4] = assay: Effective dose of compound after oral administration in mice with Staphylococcus aureus OC4172 (Smith) was determined
# Summary of the method: (§3)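 Murine model of lethal systemic infection, with compound given orally. ED50 is the dose protecting 50% of mice from death, expressed in mg/kg/day.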
# Mus musculus [5] = assay: Effective dose of compound after oral administration in murine model infected with Staphylococcus aureus OC4172 (Smith) was determined; summary of the method: as §3
SMILES,MIC (Staphylococcus aureus [1]),MIC (Staphylococcus aureus [2]),MIC (Enterococcus faecalis),MIC (Enterococcus faecium),MIC (Staphylococcus aureus [3]),ED50 (Mus musculus [4]),ED50 (Mus musculus [5])
CC(=O)NC[C@H]1CN(c2ccc(-n3cc4cccnc4c3)c(F)c2)C(=O)O1,0.5 µg/mL,2 µg/mL,1 µg/mL,1 µg/mL,1 µg/mL,,
CC(=O)NC[C@H]1CN(c2ccc(N3Cc4ccccc4C3)c(F)c2)C(=O)O1,1 µg/mL,16 µg/mL,4 µg/mL,4 µg/mL,4 µg/mL,> 80 mg/kg/day,
CCN(Cc1ccccn1)c1ccc(N2C[C@H](CNC(C)=O)OC2=O)cc1F,,> 128 µg/mL,> 128 µg/mL,> 128 µg/mL,> 128 µg/mL,,
CC(=O)NC[C@H]1CN(c2ccc(-n3cc4cncnc4c3)c(F)c2)C(=O)O1,1 µg/mL,2 µg/mL,1 µg/mL,0.5 µg/mL,1 µg/mL,,
CC(=O)NC[C@H]1CN(c2ccc(-n3cc4ccncc4c3)c(F)c2)C(=O)O1,0.5 µg/mL,1 µg/mL,1 µg/mL,0.5 µg/mL,0.5 µg/mL,,
CC(=O)NC[C@H]1CN(c2ccc(N3C(=O)c4ccncc4C3=O)c(F)c2)C(=O)O1,,> 128 µg/mL,> 128 µg/mL,> 128 µg/mL,> 128 µg/mL,,
CC(=O)NC[C@H]1CN(c2ccc(N3C(=O)c4cccnc4C3=O)c(F)c2)C(=O)O1,,> 128 µg/mL,> 128 µg/mL,> 128 µg/mL,> 128 µg/mL,,
CC(=O)NC[C@H]1CN(c2ccc(N3Cc4ncccc4C3=O)c(F)c2)C(=O)O1,4 µg/mL,8 µg/mL,16 µg/mL,8 µg/mL,16 µg/mL,,
CC(=O)NC[C@H]1CN(c2ccc(N3Cc4ccncc4C3)c(F)c2)C(=O)O1,0.5 µg/mL,1 µg/mL,1 µg/mL,1 µg/mL,1 µg/mL,,
CC(=O)NC[C@H]1CN(c2ccc(N3C(=O)c4ccccc4C3=O)c(F)c2)C(=O)O1,16 µg/mL,128 µg/mL,64 µg/mL,32 µg/mL,32 µg/mL,,
CCN(Cc1cccnc1)c1ccc(N2C[C@H](CNC(C)=O)OC2=O)cc1F,8 µg/mL,32 µg/mL,16 µg/mL,16 µg/mL,16 µg/mL,,
CC(=O)NC[C@H]1CN(c2ccc(N3Cc4cccnc4C3=O)c(F)c2)C(=O)O1,8 µg/mL,8 µg/mL,32 µg/mL,8 µg/mL,8 µg/mL,,
CC(=O)NC[C@H]1CN(c2ccc(N3Cc4ccccc4C3=O)c(F)c2)C(=O)O1,4 µg/mL,16 µg/mL,8 µg/mL,8 µg/mL,4 µg/mL,,
CC(=O)NC[C@H]1CN(c2ccc(N3Cc4cccnc4C3)c(F)c2)C(=O)O1,0.25 µg/mL,1 µg/mL,0.5 µg/mL,0.5 µg/mL,0.5 µg/mL,,
CC(=O)NC[C@H]1CN(c2ccc(N3Cc4cncnc4C3)c(F)c2)C(=O)O1,1 µg/mL,2 µg/mL,2 µg/mL,1 µg/mL,1 µg/mL,,
CC(=O)NC[C@H]1CN(c2ccc(N3CCOCC3)c(F)c2)C(=O)O1 [LINEZOLID],1 µg/mL,,,2 µg/mL,,,8 mg/kg/day

# Reference: ChEMBL document CHEMBL1144984, “Synthesis and antibacterial activity of pyrroloaryl-substituted oxazolidinones” (2003)
